Experimental data as given in ChEMBL document CHEMBL1255259, “Phosphorothioate-modified oligodeoxynucleotides inhibit human cytomegalovirus replication by blocking virus entry” (Antimicrob Agents Chemother, 2008).
Activity calls are given as the source filed them. No cut-off for these calls is given here.

How the values were obtained:
Human betaherpesvirus 5 [1] = assay: Antimicrobial activity against 0.1 uM compound pretreated Human cytomegalovirus AD169 infected in HELF assessed as reduction in viral titer at 4 degC; assay type: functional, organism-based
Outline: (§1)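 HCMV AD169 (10^4 PFU) incubated with ODN at 0.1 μM at 4 or 37°C for various times; samples then diluted to bring ODN below an antivirally active level; residual infectivity titrated by plaque assay on HELF. Means ± SD of three independent experiments.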

Human betaherpesvirus 5 [2] = assay: Antimicrobial activity against Human cytomegalovirus AD169 infected in compound pretreated HELF assessed as inhibition of viral replication measured after 6 days post-infection; assay type: functional, organism-based; details: Human betaherpesvirus 5, AD169, HELF
Outline: (§2)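 HELF pretreated with ODN 1 h before infection with HCMV AD169 (MOI 1); ODN kept in medium after 2 h adsorption at 37°C. At 6 days p.i., cells plus supernatants sonicated and titrated by plaque assay on HELF; plaques counted microscopically, expressed as PFU/ml (log10) or % of control. IC50/IC90 by linear regression; duplicate wells, three independent experiments, means ± SD.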

Human betaherpesvirus 5 [3] = assay: Antimicrobial activity against Human cytomegalovirus AD169 infected in 1 uM compound pretreated HELF assessed as inhibition of viral replication measured after 6 days post-infection; assay type: functional, organism-based; outline: as §2
[4] = Cytotoxicity against HELF assessed as cell viability by MTT assay after 6 days at <=10 uM; assay type: cell-based; details: human, 144 h
Outline: (§3)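 HELF exposed to rising ODN concentrations (up to 10 μM) for 6 days; viable cells measured by MTT. CC50 taken as concentration that cuts viability to 50%.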

Human betaherpesvirus 5 [5] = assay: Antimicrobial activity against 0.1 uM compound pretreated Human cytomegalovirus AD169 infected in HELF assessed as reduction in viral titer 37 degC; assay type: functional, organism-based; outline: as §1
[6] = Cytotoxicity against HELF assessed as cell viability after 6 days by MTT assay; assay type: cell-based; details: human, HELF cells; outline: as §3
Human betaherpesvirus 5 [7] = assay: Antimicrobial activity against Human cytomegalovirus AD169 infected in 0.1 uM compound pretreated HELF assessed as inhibition of viral replication measured after 6 days post-infection; assay type: functional, organism-based; outline: as §2

| IC50 (Human betaherpesvirus 5 [2]) [nM] | IC90 (Human betaherpesvirus 5 [2]) [µM] | Compound | inhibition (Human betaherpesvirus 5 [1]) | inhibition (Human betaherpesvirus 5 [3]) | Activity [4] | inhibition (Human betaherpesvirus 5 [5]) | CC50 at 144 h [6] [µM] | inhibition (Human betaherpesvirus 5 [7]) |
| --- | --- | --- | --- | --- | --- | --- | --- | --- |
| 3800 | > 10 | Cc1cn([C@H]2C[C@H](OP(=O)(O)O)[C@@H](COP(=O)(O)O[C@H]3C[C@H](n4cc(C)c(=O)[nH]c4=O)O[C@@H]3COP(=O)(O)O[C@H]3[C@@H](O)[C@H](n4cnc5c(=O)[nH]c(N)nc54)O[C@@H]3COP(=O)(O)O[C@H]3[C@@H](O)[C@H](n4ccc(N)nc4=O)O[C@@H]3COP(=O)(O)O[C@H]3C[C@H](n4cc(C)c(=O)[nH]c4=O)O[C@@H]3COP(=O)(O)O[C@H]3[C@@H](O)[C@H](n4cnc5c(=O)[nH]c(N)nc54)O[C@@H]3COP(=O)(O)O[C@H]3C[C@H](n4cc(C)c(=O)[nH]c4=O)O[C@@H]3COP(=O)(O)O[C@H]3C[C@H](n4cc(C)c(=O)[nH]c4=O)O[C@@H]3COP(=O)(O)O[C@H]3C[C@H](n4cc(C)c(=O)[nH]c4=O)O[C@@H]3COP(=O)(O)O[C@H]3C[C@H](n4cc(C)c(=O)[nH]c4=O)O[C@@H]3COP(=O)(O)O[C@H]3[C@@H](O)[C@H](n4cnc5c(=O)[nH]c(N)nc54)O[C@@H]3COP(=O)(O)O[C@H]3[C@@H](O)[C@H](n4ccc(N)nc4=O)O[C@@H]3COP(=O)(O)O[C@H]3C[C@H](n4cc(C)c(=O)[nH]c4=O)O[C@@H]3COP(=O)(O)O[C@H]3[C@@H](O)[C@H](n4cnc5c(=O)[nH]c(N)nc54)O[C@@H]3COP(=O)(O)O[C@H]3C[C@H](n4cc(C)c(=O)[nH]c4=O)O[C@@H]3COP(=O)(O)O[C@H]3C[C@H](n4cc(C)c(=O)[nH]c4=O)O[C@@H]3COP(=O)(O)O[C@H]3C[C@H](n4cc(C)c(=O)[nH]c4=O)O[C@@H]3COP(=O)(O)O[C@H]3C[C@H](n4cc(C)c(=O)[nH]c4=O)O[C@@H]3COP(=O)(O)O[C@H]3[C@@H](O)[C@H](n4cnc5c(=O)[nH]c(N)nc54)O[C@@H]3COP(=O)(O)O[C@H]3[C@@H](O)[C@H](n4ccc(N)nc4=O)O[C@@H]3COP(=O)(O)O[C@H]3C[C@H](n4cc(C)c(=O)[nH]c4=O)O[C@@H]3COP(=O)(O)O[C@H]3[C@@H](O)[C@H](n4cnc5c(=O)[nH]c(N)nc54)O[C@@H]3COP(=O)(O)O[C@H]3[C@@H](O)[C@H](n4ccc(N)nc4=O)O[C@@H]3COP(=O)(O)O[C@H]3C[C@H](n4cc(C)c(=O)[nH]c4=O)O[C@@H]3CO)O2)c(=O)[nH]c1=O | inactive | Active | Non-toxic | inactive | > 10 | Active |
| 200 | > 5 | Cc1cn([C@H]2C[C@H](OP(O)(=S)OC[C@H]3O[C@@H](n4cc(C)c(=O)[nH]c4=O)C[C@@H]3OP(O)(O)=S)[C@@H](OOP(O)(=S)O[C@H]3[C@@H](O)[C@H](n4ccc(N)nc4=O)O[C@@H]3COP(O)(=S)O[C@H]3[C@@H](O)[C@H](n4cnc5c(=O)[nH]c(N)nc54)O[C@@H]3COP(O)(=S)O[C@H]3[C@@H](O)[C@H](n4cnc5c(N)ncnc54)O[C@@H]3COP(O)(=S)O[C@H]3[C@@H](O)[C@H](n4cnc5c(=O)[nH]c(N)nc54)O[C@@H]3COP(O)(=S)O[C@H]3C[C@H](n4cc(C)c(=O)[nH]c4=O)O[C@@H]3COP(O)(=S)O[C@H]3[C@@H](O)[C@H](n4ccc(N)nc4=O)O[C@@H]3COP(O)(=S)O[C@H]3[C@@H](O)[C@H](n4ccc(N)nc4=O)O[C@@H]3COP(O)(=S)O[C@H]3C[C@H](n4cc(C)c(=O)[nH]c4=O)O[C@@H]3COP(O)(=S)O[C@H]3C[C@H](n4cc(C)c(=O)[nH]c4=O)O[C@@H]3COP(O)(=S)O[C@H]3[C@@H](O)[C@H](n4ccc(N)nc4=O)O[C@@H]3COP(O)(=S)O[C@H]3[C@@H](O)[C@H](n4cnc5c(=O)[nH]c(N)nc54)O[C@@H]3COP(O)(=S)O[C@H]3[C@@H](O)[C@H](n4cnc5c(N)ncnc54)O[C@@H]3COP(O)(=S)O[C@H]3[C@@H](O)[C@H](n4cnc5c(=O)[nH]c(N)nc54)O[C@@H]3COP(O)(=S)O[C@H]3C[C@H](n4cc(C)c(=O)[nH]c4=O)O[C@@H]3COP(O)(=S)O[C@H]3[C@@H](O)[C@H](n4cnc5c(N)ncnc54)O[C@@H]3COP(O)(=S)O[C@H]3[C@@H](O)[C@H](n4ccc(N)nc4=O)O[C@@H]3COP(O)(=S)O[C@H]3[C@@H](O)[C@H](n4ccc(N)nc4=O)O[C@@H]3COP(O)(=S)O[C@H]3C[C@H](n4cc(C)c(=O)[nH]c4=O)O[C@@H]3CO)O2)c(=O)[nH]c1=O (some centres undefined) | inactive | Active | Non-toxic | inactive | > 10 | Active |
| 100 | 3.2 | Cc1cn([C@H]2C[C@H](OP(O)(=S)OC[C@H]3O[C@@H](n4ccc(N)nc4=O)[C@H](O)[C@@H]3OP(O)(=S)OC[C@H]3O[C@@H](n4cnc5c(=O)[nH]c(N)nc54)[C@H](O)[C@@H]3OP(O)(=S)OC[C@H]3O[C@@H](n4cc(C)c(=O)[nH]c4=O)C[C@@H]3OP(O)(=S)OC[C@H]3O[C@@H](n4ccc(N)nc4=O)[C@H](O)[C@@H]3OP(O)(=S)OC[C@H]3O[C@@H](n4cnc5c(=O)[nH]c(N)nc54)[C@H](O)[C@@H]3OP(O)(=S)OC[C@H]3O[C@@H](n4cc(C)c(=O)[nH]c4=O)C[C@@H]3OP(O)(=S)OC[C@H]3O[C@@H](n4cc(C)c(=O)[nH]c4=O)C[C@@H]3OP(O)(=S)OC[C@H]3O[C@@H](n4cc(C)c(=O)[nH]c4=O)C[C@@H]3OP(O)(=S)OC[C@H]3O[C@@H](n4cc(C)c(=O)[nH]c4=O)C[C@@H]3OP(O)(=S)OC[C@H]3O[C@@H](n4ccc(N)nc4=O)[C@H](O)[C@@H]3OP(O)(=S)OC[C@H]3O[C@@H](n4cnc5c(=O)[nH]c(N)nc54)[C@H](O)[C@@H]3OP(O)(=S)OC[C@H]3O[C@@H](n4cnc5c(=O)[nH]c(N)nc54)[C@H](O)[C@@H]3OP(O)(=S)OC[C@H]3O[C@@H](n4ccc(N)nc4=O)[C@H](O)[C@@H]3OP(O)(=S)OC[C@H]3O[C@@H](n4cnc5c(=O)[nH]c(N)nc54)[C@H](O)[C@@H]3OP(O)(=S)OC[C@H]3O[C@@H](n4ccc(N)nc4=O)[C@H](O)[C@@H]3OP(O)(=S)OC[C@H]3O[C@@H](n4cnc5c(=O)[nH]c(N)nc54)[C@H](O)[C@@H]3OP(O)(=S)OC[C@H]3O[C@@H](n4ccc(N)nc4=O)[C@H](O)[C@@H]3OP(O)(=S)OC[C@H]3O[C@@H](n4cnc5c(=O)[nH]c(N)nc54)[C@H](O)[C@@H]3OP(O)(=S)OC[C@H]3O[C@@H](n4ccc(N)nc4=O)[C@H](O)[C@@H]3OP(O)(=S)OC[C@H]3O[C@@H](n4ccc(N)nc4=O)[C@H](O)[C@@H]3OP(O)(=S)OC[C@H]3O[C@@H](n4cnc5c(=O)[nH]c(N)nc54)[C@H](O)[C@@H]3OP(O)(O)=S)[C@@H](CO)O2)c(=O)[nH]c1=O (some centres undefined) | inactive | Active | Non-toxic | inactive | > 10 | Active |
